# Test results: ChEMBL document CHEMBL1123812, “Pyrroloisoquinoline antidepressants. 2. In-depth exploration of structure-activity relationships” (J Med Chem, 1987)
# The source made the active and inactive calls.
# Experiments:
# [1] = biological target: Muscarinic acetylcholine receptor (Rattus norvegicus) (UniProt P08482+P08483+P08485+P08911+P10980); test: Binding affinity towards Muscarinic acetylcholine receptor at 1.0 uM concentration; type: protein assay
# [2] = biological target: Sodium-dependent dopamine transporter (Rattus norvegicus, UniProt P23977); test: Inhibition of the uptake of tritiated dopamine (DA) in rat synaptosomes; type: subcellular, Brain
# Chain of Sodium-dependent dopamine transporter (P23977 whole entry): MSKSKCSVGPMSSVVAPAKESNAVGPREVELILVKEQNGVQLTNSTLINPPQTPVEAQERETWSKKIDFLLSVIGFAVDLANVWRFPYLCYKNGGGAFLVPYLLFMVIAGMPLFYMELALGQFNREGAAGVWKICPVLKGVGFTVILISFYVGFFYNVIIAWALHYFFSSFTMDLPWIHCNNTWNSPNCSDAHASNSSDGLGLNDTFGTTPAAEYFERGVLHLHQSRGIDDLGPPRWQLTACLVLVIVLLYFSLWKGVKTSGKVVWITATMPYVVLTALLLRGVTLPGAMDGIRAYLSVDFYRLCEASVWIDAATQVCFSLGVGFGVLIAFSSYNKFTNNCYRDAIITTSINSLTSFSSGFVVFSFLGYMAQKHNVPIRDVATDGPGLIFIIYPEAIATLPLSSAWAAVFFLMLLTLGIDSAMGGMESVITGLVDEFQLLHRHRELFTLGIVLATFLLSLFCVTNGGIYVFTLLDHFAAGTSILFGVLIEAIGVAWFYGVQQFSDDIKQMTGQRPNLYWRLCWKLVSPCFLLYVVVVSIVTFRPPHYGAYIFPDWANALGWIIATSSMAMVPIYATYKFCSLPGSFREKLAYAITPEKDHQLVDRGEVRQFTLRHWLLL
# Mus musculus [3] = species on record: Mus musculus; test: Antagonism of tetrabenazine (TBZ)-induced depression measured in mice by motor activity; type: functional; conditions: Mus musculus; read-out: ED50
# Procedure, shortened: (§1)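 Nonfasted male Swiss Webster mice, 18–24 g, ten per dose level and in saline controls. Test compound given ip 30 min before tetrabenazine 32 mg/kg ip; dose expressed as free base. Motor activity and ptosis scored. Control response ≤90% corrected by Abbott's formula.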
# [4] = biological target: Adrenergic receptor alpha-2 (Rattus norvegicus) (UniProt P22086+P19328+P22909); test: Binding affinity towards alpha-2 adrenergic receptor at 1.0 uM concentration; type: protein assay
# [5] = biological target: T1, Adrenergic receptor alpha-1 (Rattus norvegicus, UniProt P15823+P23944+P43140); test: Binding affinity towards alpha-1 adrenergic receptor; type: protein assay
# T1 sequence (P15823 whole entry): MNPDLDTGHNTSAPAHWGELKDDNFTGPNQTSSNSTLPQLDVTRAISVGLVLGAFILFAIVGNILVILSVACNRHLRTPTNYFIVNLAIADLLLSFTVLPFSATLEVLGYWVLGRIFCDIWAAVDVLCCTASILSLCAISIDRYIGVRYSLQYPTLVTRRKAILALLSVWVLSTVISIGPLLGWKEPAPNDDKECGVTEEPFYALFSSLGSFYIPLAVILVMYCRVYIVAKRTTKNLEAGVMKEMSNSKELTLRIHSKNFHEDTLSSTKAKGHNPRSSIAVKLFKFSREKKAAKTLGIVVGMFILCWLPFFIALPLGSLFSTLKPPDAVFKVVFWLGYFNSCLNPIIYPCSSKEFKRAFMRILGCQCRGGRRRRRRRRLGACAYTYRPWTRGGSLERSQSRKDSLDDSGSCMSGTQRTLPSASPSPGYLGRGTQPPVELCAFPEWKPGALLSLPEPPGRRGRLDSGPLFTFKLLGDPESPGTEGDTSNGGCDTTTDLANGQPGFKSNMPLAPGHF
# T1 sequence (P23944 whole entry): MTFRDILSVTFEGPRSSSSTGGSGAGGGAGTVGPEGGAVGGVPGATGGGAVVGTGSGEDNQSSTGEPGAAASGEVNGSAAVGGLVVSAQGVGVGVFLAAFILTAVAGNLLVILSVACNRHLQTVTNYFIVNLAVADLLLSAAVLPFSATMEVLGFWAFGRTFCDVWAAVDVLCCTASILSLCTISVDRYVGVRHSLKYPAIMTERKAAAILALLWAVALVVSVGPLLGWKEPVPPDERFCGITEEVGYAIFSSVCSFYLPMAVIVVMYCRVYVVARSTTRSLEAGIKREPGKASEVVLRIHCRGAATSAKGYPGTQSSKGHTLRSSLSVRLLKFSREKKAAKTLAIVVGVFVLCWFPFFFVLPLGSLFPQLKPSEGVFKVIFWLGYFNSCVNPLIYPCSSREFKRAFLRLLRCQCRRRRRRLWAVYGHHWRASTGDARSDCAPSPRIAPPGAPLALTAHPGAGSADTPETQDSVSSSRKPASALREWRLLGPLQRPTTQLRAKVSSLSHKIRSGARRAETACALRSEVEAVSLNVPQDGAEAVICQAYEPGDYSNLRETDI
# T1 sequence (P43140 whole entry): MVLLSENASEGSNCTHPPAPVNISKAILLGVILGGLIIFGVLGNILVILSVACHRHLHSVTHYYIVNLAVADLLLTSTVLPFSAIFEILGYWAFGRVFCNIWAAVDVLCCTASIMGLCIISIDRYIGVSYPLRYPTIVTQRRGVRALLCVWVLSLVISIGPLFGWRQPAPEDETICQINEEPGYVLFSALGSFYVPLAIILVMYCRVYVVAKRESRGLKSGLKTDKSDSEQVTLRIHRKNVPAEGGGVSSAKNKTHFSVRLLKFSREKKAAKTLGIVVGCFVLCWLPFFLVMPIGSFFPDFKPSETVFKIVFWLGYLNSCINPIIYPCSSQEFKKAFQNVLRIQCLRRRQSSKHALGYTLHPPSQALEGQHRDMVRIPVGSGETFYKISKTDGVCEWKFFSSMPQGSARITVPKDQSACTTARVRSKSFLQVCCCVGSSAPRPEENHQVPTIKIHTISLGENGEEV
# [6] = biological target: Norepinephrine transporter (Rattus norvegicus, UniProt Q9WTR4); test: Inhibition of uptake of tritiated norepinephrine (NE) in rat synaptosomes; type: subcellular, Brain
# Chain of Norepinephrine transporter (Q9WTR4 whole entry): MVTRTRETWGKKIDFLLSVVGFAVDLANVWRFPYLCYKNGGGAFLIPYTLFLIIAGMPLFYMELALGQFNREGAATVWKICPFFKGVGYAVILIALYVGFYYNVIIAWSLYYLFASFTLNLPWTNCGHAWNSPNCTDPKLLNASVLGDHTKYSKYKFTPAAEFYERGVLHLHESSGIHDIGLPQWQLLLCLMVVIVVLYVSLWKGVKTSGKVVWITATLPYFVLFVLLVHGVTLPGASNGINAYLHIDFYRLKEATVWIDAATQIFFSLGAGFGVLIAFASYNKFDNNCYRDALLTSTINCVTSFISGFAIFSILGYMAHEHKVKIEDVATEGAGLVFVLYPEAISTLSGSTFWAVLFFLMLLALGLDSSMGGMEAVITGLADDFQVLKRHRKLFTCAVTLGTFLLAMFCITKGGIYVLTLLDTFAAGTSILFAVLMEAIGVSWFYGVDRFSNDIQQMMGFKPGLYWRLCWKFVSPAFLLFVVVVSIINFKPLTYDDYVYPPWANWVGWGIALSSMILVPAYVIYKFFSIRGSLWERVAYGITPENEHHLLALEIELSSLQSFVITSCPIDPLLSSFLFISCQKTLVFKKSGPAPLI
# [7] = biological target: D(1A) dopamine receptor (Rattus norvegicus) (UniProt P18901); test: Binding affinity towards dDopamine receptor D1 at 1.0 uM concentration
# Chain of D(1A) dopamine receptor (Rattus norvegicus) (P18901 whole entry): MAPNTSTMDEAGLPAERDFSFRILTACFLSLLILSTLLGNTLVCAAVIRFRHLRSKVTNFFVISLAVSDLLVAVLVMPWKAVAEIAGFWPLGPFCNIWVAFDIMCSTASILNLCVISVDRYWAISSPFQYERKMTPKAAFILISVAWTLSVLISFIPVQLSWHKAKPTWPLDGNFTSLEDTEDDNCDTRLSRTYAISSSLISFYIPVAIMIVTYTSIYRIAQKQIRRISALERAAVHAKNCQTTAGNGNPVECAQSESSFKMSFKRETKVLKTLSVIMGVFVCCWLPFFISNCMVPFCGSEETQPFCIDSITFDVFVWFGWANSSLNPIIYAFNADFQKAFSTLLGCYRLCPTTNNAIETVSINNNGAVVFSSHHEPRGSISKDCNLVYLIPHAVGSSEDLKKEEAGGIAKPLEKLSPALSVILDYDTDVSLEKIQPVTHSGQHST
# Procedure, shortened: (§2)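 Rat brain crude synaptic membranes in 20 mM NaHEPES pH 7.5. Ligands: α1 cortex […] 0.4 nM, nonspecific with (-)-NE 100 μM, 30 min at 25 °C. […] D2 striatum [3H]spiperone 0.05 nM with (+)-butaclamol 1 μM, 45 min at 37 °C. S1 cortex [3H]5-HT 1 nM plus glutathione and MgCl2, with 5-HT 10 μM, 20 min at 37 °C. […] Samples filtered on GF/B and counted.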
# Mus musculus [8] = species on record: Mus musculus; test: Gross behavioral effects ascertained in mice; S indicates significant stimulant properties.; type: functional, organism-based
# Procedure, shortened: (§3)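 Male Swiss Webster mice, 18–24 g, three per dose, given ip doses of 1, 3, 10, 30, 100 and 300 mg/kg. Observed for gross behavior and held for 4 days. Scored as weak (W), stimulant (S), depressant (D) or convulsant (C).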
# [9] = biological target: D(2) dopamine receptor (Rattus norvegicus) (UniProt P61169); test: Binding affinity towards dopamine receptor D2 at 1.0 uM concentration; procedure, shortened: as §2
# Chain of D(2) dopamine receptor (Rattus norvegicus) (P61169 whole entry): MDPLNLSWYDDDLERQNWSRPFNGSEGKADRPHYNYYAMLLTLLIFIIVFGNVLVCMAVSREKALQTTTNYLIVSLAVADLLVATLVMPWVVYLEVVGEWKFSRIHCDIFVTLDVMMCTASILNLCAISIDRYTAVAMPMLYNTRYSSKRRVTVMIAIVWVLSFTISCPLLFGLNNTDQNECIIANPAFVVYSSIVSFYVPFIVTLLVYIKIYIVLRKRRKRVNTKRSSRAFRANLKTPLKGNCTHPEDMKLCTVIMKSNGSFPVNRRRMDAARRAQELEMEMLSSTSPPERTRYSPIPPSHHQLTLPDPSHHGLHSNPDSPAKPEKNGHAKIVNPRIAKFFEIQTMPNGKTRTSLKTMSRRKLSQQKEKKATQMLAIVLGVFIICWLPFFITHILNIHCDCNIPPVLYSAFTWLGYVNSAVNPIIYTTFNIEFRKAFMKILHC
# Mus musculus [10] = species on record: Mus musculus; test: Antagonism of tetrabenazine (TBZ)-induced depression in mice measured for ptosis; type: functional; conditions: Mus musculus; read-out: ED50; procedure, shortened: as §1
# Mus musculus [11] = test: Ability to antagonise intraperitoneal dose; inactive (<10% antagonism) at 30 mg/kg is represented as I-30.; type: functional, organism-based; parameters: dose 30 mg/kg; procedure, shortened: as §1
# Rattus norvegicus [12] = species on record: Rattus norvegicus; test: Ability to inhibit the uptake of tritiated serotonin(5-HT) %inhibition; type: functional
# Procedure, shortened: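 Rat brain synaptosomes (male Wistar P2 fraction) from hypothalamus (NE), striatum (DA) or cerebral cortex (5-HT), in Tris or HEPES Krebs-type medium with nialamide, pH 7.4. Preincubation 10 min at 37 °C with compound. Then [3H]NE 100–300 nM, [3H]DA 50–300 nM or [3H]5-HT 100–200 nM added for 3 min (DA) or 6–10 min (NE, 5-HT). Blanks kept on ice. Filtration and scintillation counting. Percent inhibition at 0.100 μM when weak.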
# Mus musculus [13] = species on record: Mus musculus; test: Gross behavioral effects ascertained in mice; D indicates significant depressant properties.; type: functional, organism-based
# Procedure, shortened: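 Male Swiss Webster albino mice, 18–24 g, three per dose, given ip 1, 3, 10, 30, 100 and 300 mg/kg. Gross behaviour observed and held 4 days. Estimated LD50 range from lethality count on day 4. Scored as weak stimulant/depressant, significant stimulant, significant depressant or overt convulsant.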
# Mus musculus [14] = test: (§4) Ability to antagonise intraperitoneal dose; inactive (<10% antagonism) at 30 mgjkg is represented as I-30.; type: functional, organism-based; procedure, shortened: as §1
# Rattus norvegicus [15] = species on record: Rattus norvegicus; test: Ability to inhibit the uptake of tritiated serotonin(5-HT) at 1 uM concentration; type: functional
# Procedure, shortened: (§5)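 Rat synaptosomal uptake as above: striatal P2 for [3H]DA (50–300 nM, 3 min) and cortical P2 for [3H]5-HT (100–200 nM, 6 min). 37 °C after 10-min preincubation with compound. […] Blanks incubated in ice water. Filter-retained tritium counted by liquid scintillation.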
# Rattus norvegicus [16] = species on record: Rattus norvegicus; test: Ability to inhibit the uptake of tritiated norepinephrine (NE) at 0.1 uM concentration; type: functional
# Procedure, shortened: (§6)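 Male Wistar rat brain synaptosomes (P2 fraction): hypothalamus for NE, striatum for DA, cerebral cortex for 5-HT. Buffer is Tris- or HEPES-buffered salt medium with glucose, ascorbate and nialamide, pH 7.4 at 37 °C. Preincubated 10 min at 37 °C with compound. Uptake started with [3H]NE 100–300 nM, [3H]DA 50–300 nM or [3H]5-HT 100–200 nM, incubated 3 min (DA) or 6–10 min (NE, 5-HT). Blanks held on ice. Filtered, counted by scintillation.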
# Rattus norvegicus [17] = species on record: Rattus norvegicus; test: Ability to inhibit the uptake of tritiated dopamine (DA) at 1 uM concentration; type: functional; procedure, shortened: as §5
# [18] = biological target: Serotonin 2 (5-HT2) receptor (Rattus norvegicus) (UniProt P30994+P08909+P14842); test: (§7) Binding affinity towards 5-hydroxytryptamine 2 receptor at 1.0 uM concentration; type: protein assay; procedure, shortened: as §2
# Chain of Serotonin 2 (5-HT2) receptor (Rattus norvegicus) (P08909 whole entry, looked up): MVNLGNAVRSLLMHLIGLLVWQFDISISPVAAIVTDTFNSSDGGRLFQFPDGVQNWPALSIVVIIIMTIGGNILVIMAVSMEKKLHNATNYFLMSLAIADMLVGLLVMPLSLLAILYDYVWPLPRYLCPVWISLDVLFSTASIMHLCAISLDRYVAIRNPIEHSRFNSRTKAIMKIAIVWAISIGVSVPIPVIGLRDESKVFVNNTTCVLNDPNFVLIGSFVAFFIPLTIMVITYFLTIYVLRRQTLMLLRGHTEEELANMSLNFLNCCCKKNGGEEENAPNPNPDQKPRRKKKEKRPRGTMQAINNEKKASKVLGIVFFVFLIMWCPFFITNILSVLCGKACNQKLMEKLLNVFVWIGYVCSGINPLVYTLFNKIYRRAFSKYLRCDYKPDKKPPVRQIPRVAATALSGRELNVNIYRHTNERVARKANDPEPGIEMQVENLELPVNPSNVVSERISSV
# Chain of Serotonin 2 (5-HT2) receptor (Rattus norvegicus) (P14842 whole entry, looked up): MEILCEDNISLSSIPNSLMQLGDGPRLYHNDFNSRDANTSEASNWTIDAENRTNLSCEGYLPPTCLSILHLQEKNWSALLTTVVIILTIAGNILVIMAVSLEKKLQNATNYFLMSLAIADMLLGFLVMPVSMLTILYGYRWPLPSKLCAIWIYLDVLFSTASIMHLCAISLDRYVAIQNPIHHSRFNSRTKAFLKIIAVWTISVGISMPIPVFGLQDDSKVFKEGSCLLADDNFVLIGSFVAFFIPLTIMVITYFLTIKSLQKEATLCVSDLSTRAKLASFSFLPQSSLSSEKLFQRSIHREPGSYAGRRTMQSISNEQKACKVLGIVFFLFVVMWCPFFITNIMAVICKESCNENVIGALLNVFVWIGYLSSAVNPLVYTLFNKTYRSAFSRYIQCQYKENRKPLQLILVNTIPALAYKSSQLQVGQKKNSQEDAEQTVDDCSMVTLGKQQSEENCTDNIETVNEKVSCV
# Chain of Serotonin 2 (5-HT2) receptor (Rattus norvegicus) (P30994 whole entry, looked up): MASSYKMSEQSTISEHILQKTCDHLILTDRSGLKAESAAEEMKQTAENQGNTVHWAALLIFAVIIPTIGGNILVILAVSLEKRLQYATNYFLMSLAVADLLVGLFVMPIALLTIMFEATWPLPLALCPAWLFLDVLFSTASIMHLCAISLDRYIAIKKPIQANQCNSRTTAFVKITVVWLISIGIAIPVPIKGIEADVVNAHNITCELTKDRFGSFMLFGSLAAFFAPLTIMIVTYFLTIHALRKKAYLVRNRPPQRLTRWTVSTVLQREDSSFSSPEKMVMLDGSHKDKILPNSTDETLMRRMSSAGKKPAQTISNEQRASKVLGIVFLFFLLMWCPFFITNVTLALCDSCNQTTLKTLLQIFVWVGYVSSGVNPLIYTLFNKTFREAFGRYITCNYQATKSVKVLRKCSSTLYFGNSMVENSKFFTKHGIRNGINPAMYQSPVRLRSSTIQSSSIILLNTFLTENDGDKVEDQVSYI
# Rattus norvegicus [19] = species on record: Rattus norvegicus; test: Ability to inhibit the uptake of tritiated norepinephrine (NE); type: functional; procedure, shortened: as §6
# [20] = biological target: Serotonin 1 (5-HT1) receptor (Rattus norvegicus) (UniProt P28564+P30940+P19327+P28565); test: Binding affinity towards serotonin S1 receptor at 1.0 uM; type: protein assay; procedure, shortened: as §2
# Mus musculus [21] = species on record: Mus musculus; test: Gross behavioral effects ascertained in mice; W indicates weak stimulant or depressant activity of little significance.; type: functional, organism-based; procedure, shortened: as §3
# [22] = biological target: Sodium-dependent serotonin transporter (Rattus norvegicus) (UniProt P31652); test: Inhibition of tritiated serotonin(5-HT) uptake at 0.1 uM concentration; type: functional; procedure, shortened: as §6
# Chain of Sodium-dependent serotonin transporter (Rattus norvegicus) (P31652 whole entry): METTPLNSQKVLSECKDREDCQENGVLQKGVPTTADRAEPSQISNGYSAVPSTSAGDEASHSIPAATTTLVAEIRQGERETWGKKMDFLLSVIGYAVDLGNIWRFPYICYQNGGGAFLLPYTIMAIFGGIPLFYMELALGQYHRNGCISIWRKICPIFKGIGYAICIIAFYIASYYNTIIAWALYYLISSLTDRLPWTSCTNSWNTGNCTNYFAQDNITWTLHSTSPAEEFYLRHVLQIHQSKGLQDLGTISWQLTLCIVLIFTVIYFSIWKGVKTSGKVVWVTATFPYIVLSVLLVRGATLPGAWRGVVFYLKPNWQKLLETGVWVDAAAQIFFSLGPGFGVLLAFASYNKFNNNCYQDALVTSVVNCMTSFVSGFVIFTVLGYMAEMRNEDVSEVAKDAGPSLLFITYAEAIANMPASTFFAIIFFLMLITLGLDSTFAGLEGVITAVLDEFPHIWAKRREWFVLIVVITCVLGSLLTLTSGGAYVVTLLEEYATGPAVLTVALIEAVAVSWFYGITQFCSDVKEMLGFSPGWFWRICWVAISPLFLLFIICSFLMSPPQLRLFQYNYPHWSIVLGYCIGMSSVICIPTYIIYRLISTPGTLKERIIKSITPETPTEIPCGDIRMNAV
# [23] = biological target: Sodium-dependent dopamine transporter (Rattus norvegicus) (UniProt P23977); test: Inhibition of tritiated dopamine (DA) uptake at 0.1 uM concentration; type: functional; procedure, shortened: as §6
# Chain of Sodium-dependent dopamine transporter (Rattus norvegicus) (P23977 whole entry): as the sequence (P23977 whole entry) above
# [24] = biological target: Serotonin 2 (5-HT2) receptor (Rattus norvegicus, UniProt P30994+P08909+P14842); test: as §7; type: protein assay
# Rattus norvegicus [25] = test: Ability to inhibit the uptake of tritiated serotonin(5-HT) at 0.1 mg/kg concentration; type: functional
# Mus musculus [26] = test: as §4; type: functional, organism-based; remark: listed apart in the source
# Procedure, shortened: (§8)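 Swiss Webster male albino mice, nonfasted, 18–24 g, 10 per dose and in saline control. Compound given ip 30 min before TBZ 32 mg/kg ip. Motor activity and ptosis scored. Response corrected by Abbott's formula when control response was 90% or less. Doses expressed as free base.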
# Mus musculus [27] = test: Ability to antagonise tetrabenazine (TBZ)-induced depression measured in mice for ptosis by 10 mg/kg i.p. dose; inactive (<10% antagonism) at 30 mgjkg is represented as I-30.; type: functional, organism-based; parameters: dose 10 mg/kg; procedure, shortened: as §8
# [28] = biological target: Sodium-dependent serotonin transporter (Rattus norvegicus) (UniProt P31652); test: Ability to inhibit the uptake of [3H]- serotonin(5-HT) 0.1 uM concentration at rat brain synaptosomes; type: functional, subcellular; procedure, shortened: as §6
# [29] = biological target: Norepinephrine transporter (Rattus norvegicus) (UniProt Q9WTR4); test: Ability to inhibit the uptake of [3H]norepinephrine (NE) 0.1 uM concentration at rat brain synaptosomes; type: functional, subcellular; procedure, shortened: as §6
# Chain of Norepinephrine transporter (Rattus norvegicus) (Q9WTR4 as listed by the source): as the sequence (Q9WTR4 whole entry) above
# Rattus norvegicus [30] = species on record: Rattus norvegicus; test: Ability to inhibit the uptake of tritiated dopamine (DA) 0.1 uM concentration; type: functional; procedure, shortened: as §6
smiles,measurement,setting,value
Br.Oc1ccc([C@@H]2CN3CCC[C@@H]3c3ccccc32)cc1,inhibition,[1],3%
same,Ki,[2],5.1 nM
same,ED50,Mus musculus [3],0.4 mg/kg
same,inhibition,[4],70%
same,Ki,[5],252 nM
same,Ki,[6],0.74 nM
same,inhibition,[7],27%
same,behavior,Mus musculus [8],Stimulant
same,inhibition,[9],65%
same,ED50,Mus musculus [10],0.09 mg/kg
Br.c1csc([C@@H]2CN3CCC[C@H]3c3ccsc32)c1,ED50,Mus musculus [11],inactive
same,Inhibition,Rattus norvegicus [12],2%
same,behavior,Mus musculus [13],Significant depressant
same,ED50,Mus musculus [14],inactive
Clc1ccc([C@@H]2CN3CCC[C@H]3c3ccccc32)c(Cl)c1,Inhibition,Rattus norvegicus [15],52%
same,Inhibition,Rattus norvegicus [16],31%
same,Inhibition,Rattus norvegicus [17],34%
Br.Fc1ccc([C@@H]2CN3CCC[C@H]3c3cc(F)ccc32)cc1,inhibition,[18],5%
same,ED50,Mus musculus [3],> 60 mg/kg
same,Ki,Rattus norvegicus [19],~100 nM
same,inhibition,[20],-9%
same,behavior,Mus musculus [21],Partial stimulant
same,inhibition,[22],21%
same,inhibition,[9],48%
same,ED50,Mus musculus [10],1.6 mg/kg
same,inhibition,[23],38%
O=C(Nc1ccccc1)Nc1ccc([C@@H]2CN3CCC[C@H]3c3ccccc32)cc1,Ki,[2],9.8 nM
same,Ki,[24],54 nM
same,ED50,Mus musculus [3],> 60 mg/kg
same,Ki,[6],41.3 nM
same,ED50,Mus musculus [10],10 mg/kg
c1ccc([C@@H]2CN3CCC[C@H]3c3ccsc32)cc1,inhibition in vivo at 0.1 mg/kg,Rattus norvegicus [25],28%
same,behavior,Mus musculus [13],Significant depressant
same,ED50,Mus musculus [26],inactive
same,ED50,Mus musculus [27],inactive
c1ccc([C@@H]2CN3CCCC[C@H]3c3ccccc32)cc1,inhibition,[28],11%
same,inhibition,[29],27%
same,behavior,Mus musculus [21],Weak
same,Ki,Rattus norvegicus [30],1000 nM
